Measurements reported in ChEMBL document CHEMBL3603756, “Synthesis and apoptotic activity of new pyrazole derivatives in cancer cell lines” (2015).
The source made the active and inactive calls. No cut-off for these calls is given here.

Tests used:
HCT-8 [1] = experiment: Induction of apoptosis in human HCT8 cells assessed viable cells level at 50 ug/ml incubated for 24 hrs by annexin V-FITC and propidium iodide staining based flow cytometry (reference value: 93.3%); format: functional
HCT-8 [2] = experiment: Induction of apoptosis in human HCT8 cells assessed necrosis level at 50 ug/ml incubated for 24 hrs by annexin V-FITC and propidium iodide staining based flow cytometry (reference value: 1.12%); format: functional
HEp-2 [3] = experiment: Reduction in c-IAP2 levels in human Hep2 cells at 50 ug/ml incubated for 24 hrs by protein array method; format: functional, cell-based
HEp-2 [4] = experiment: Reduction in c-IAP1 levels in human Hep2 cells at 50 ug/ml incubated for 24 hrs by protein array method; format: functional, cell-based
[5] = Cytotoxicity against human Hep2 cells assessed as cell viability at 25 ug/ml incubated for 24 hrs by MTS assay; format: functional; conditions: HEp-2, 24 h, read-out: Activity
Procedure, shortened: (§1)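 Cells were held at 37 °C, 5% CO2 in humid air. HEp-2 (5 x 10³/well) and HCT-8 (7 x 10³/well) grew in DMEM + 10% heat-inactivated FBS and got compound (binary dilutions) 24 h after seeding. THP-1 (5 x 10³ cells, RPMI-1640 + 10% FBS) were added directly to the dilutions. Exposure lasted 24 h. MTS (CellTiter 96 AQueous One) read-out was absorbance at 490 nm.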

[6] = Cytotoxicity against human HCT8 cells assessed as cell viability at 50 ug/ml incubated for 24 hrs by MTS assay; format: functional; conditions: HCT-8, 24 h, read-out: Activity; procedure, shortened: as §1
HEp-2 [7] = experiment: Increase in caspase-8 levels in human Hep2 cells at 50 ug/ml incubated for 24 hrs by protein array method; format: functional, cell-based
THP-1 [8] = experiment: Cytotoxicity against human THP1 cells assessed as cell viability at 25 ug/ml incubated for 24 hrs by MTS assay; format: functional; conditions: THP-1, 24 h, read-out: Activity; procedure, shortened: as §1
HCT-8 [9] = experiment: Induction of apoptosis in human HCT8 cells assessed late apoptosis level at 50 ug/ml incubated for 24 hrs by annexin V-FITC and propidium iodide staining based flow cytometry (reference value: 4.8%); format: functional
[10] = Cytotoxicity against human HCT8 cells assessed as cell viability at 25 ug/ml incubated for 24 hrs by MTS assay; format: functional; conditions: HCT-8, 24 h, read-out: Activity; procedure, shortened: as §1
HEp-2 [11] = experiment: Increase in cleaved-caspase-3 levels in human Hep2 cells at 50 ug/ml incubated for 24 hrs by protein array method; format: functional, cell-based
HEp-2 [12] = experiment: Reduction in livin protein levels in human Hep2 cells at 50 ug/ml incubated for 24 hrs by protein array method; format: functional, cell-based
HEp-2 [13] = experiment: Increase in TRAIL-R2 protein expression in human Hep2 cells at 50 ug/ml incubated for 24 hrs by protein array method; format: functional, cell-based
HEp-2 [14] = experiment: Reduction in XIAP levels in human Hep2 cells at 50 ug/ml incubated for 24 hrs by protein array method; format: functional, cell-based
HEp-2 [15] = experiment: Reduction in HSP27 protein levels in human Hep2 cells at 50 ug/ml incubated for 24 hrs by protein array method; format: functional, cell-based
[16] = Cytotoxicity against human HCT8 cells assessed as cell viability at 12.5 ug/ml incubated for 24 hrs by MTS assay; format: functional; conditions: HCT-8, 24 h, read-out: Activity; procedure, shortened: as §1
HEp-2 [17] = experiment: Induction of cell cycle arrest in human Hep2 cells assessed accumulation at S phase at 50 ug/ml incubated for 24 hrs by propidium iodide staining based flow cytometry (reference value: 21.06%); format: functional
HEp-2 [18] = experiment: Increase in TRAIL-R1 protein expression in human Hep2 cells at 50 ug/ml incubated for 24 hrs by protein array method; format: functional, cell-based
HEp-2 [19] = experiment: Reduction in survivin protein levels in human Hep2 cells at 50 ug/ml incubated for 24 hrs by protein array method; format: functional, cell-based
HEp-2 [20] = experiment: Induction of cell cycle arrest in human Hep2 cells assessed accumulation at G0/G1 phase at 10 ug/ml incubated for 24 hrs by propidium iodide staining based flow cytometry (reference value: 74.51%); format: functional
[21] = Reduction in PRKAA2 gene expression in human Hep2 cells at 10 ug/ml incubated for 24 hrs by real-time PCR method; format: functional, cell-based; conditions: HEp-2
Procedure, shortened: (§2)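 HEp-2 cells were treated 24 h at 10 or 50 µg/mL. Total RNA was extracted with Trizol, and 2 µg was reverse-transcribed. 50 ng cDNA went into TaqMan real-time PCR with beta-actin as endogenous control. Relative expression was calculated by the ∆∆CT method. Each experiment was run three times.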

[22] = Reduction in PRKAA1 gene expression in human Hep2 cells at 50 ug/ml incubated for 24 hrs by real-time PCR method; format: functional, cell-based; conditions: HEp-2; procedure, shortened: as §2
THP-1 [23] = experiment: Cytotoxicity against human THP1 cells assessed as cell viability at 50 ug/ml incubated for 24 hrs by MTS assay; format: functional; conditions: THP-1, 24 h, read-out: Activity; procedure, shortened: as §1
HEp-2 [24] = experiment: Induction of cell cycle arrest in human Hep2 cells assessed accumulation at S phase at 10 ug/ml incubated for 24 hrs by propidium iodide staining based flow cytometry (reference value: 21.06%); format: functional
[25] = Cytotoxicity against human Hep2 cells assessed as cell viability at 12.5 ug/ml incubated for 24 hrs by MTS assay; format: functional; conditions: HEp-2, 24 h, read-out: Activity; procedure, shortened: as §1
[26] = Reduction in PRKAA2 gene expression in human Hep2 cells at 50 ug/ml incubated for 24 hrs by real-time PCR method; format: functional, cell-based; conditions: HEp-2; procedure, shortened: as §2
HEp-2 [27] = experiment: Increase in FADD protein expression in human Hep2 cells at 50 ug/ml incubated for 24 hrs by protein array method; format: functional, cell-based
HEp-2 [28] = experiment: Induction of cell cycle arrest in human Hep2 cells assessed accumulation at G2/M phase at 50 ug/ml incubated for 24 hrs by propidium iodide staining based flow cytometry (reference value: 7.82%); format: functional
HEp-2 [29] = experiment: Induction of cell cycle arrest in human Hep2 cells assessed accumulation at G2/M phase incubated for 24 hrs by propidium iodide staining based flow cytometry; format: functional
[30] = Cytotoxicity against human Hep2 cells assessed as cell viability at 50 ug/ml incubated for 24 hrs by MTS assay; format: functional; conditions: HEp-2, 24 h, read-out: Activity; procedure, shortened: as §1
HEp-2 [31] = experiment: Reduction in pro-caspase-3 levels in human Hep2 cells at 50 ug/ml incubated for 24 hrs by protein array method; format: functional, cell-based
HEp-2 [32] = experiment: Reduction in HSP70 protein levels in human Hep2 cells at 50 ug/ml incubated for 24 hrs by protein array method; format: functional, cell-based
HEp-2 [33] = experiment: Increase in Fas/TNFRSF6 protein expression in human Hep2 cells at 50 ug/ml incubated for 24 hrs by protein array method; format: functional, cell-based
[34] = Reduction in PRKAA1 gene expression in human Hep2 cells at 10 ug/ml incubated for 24 hrs by real-time PCR method; format: functional, cell-based; conditions: HEp-2; procedure, shortened: as §2
HEp-2 [35] = experiment: Induction of apoptosis in human Hep2 cells assessed as increase in p53 S15/S46/S392 phosphorylation level at 50 ug/ml incubated for 24 hrs by protein array method; format: functional, cell-based
THP-1 [36] = experiment: Cytotoxicity against human THP1 cells assessed as cell viability at 12.5 ug/ml incubated for 24 hrs by MTS assay; format: functional; conditions: THP-1, 24 h, read-out: Activity; procedure, shortened: as §1
HCT-8 [37] = experiment: Induction of apoptosis in human HCT8 cells assessed early apoptosis level at 50 ug/ml incubated for 24 hrs by annexin V-FITC and propidium iodide staining based flow cytometry (reference value: 0.75%); format: functional
HEp-2 [38] = experiment: Induction of cell cycle arrest in human Hep2 cells assessed accumulation at G0/G1 phase at 50 ug/ml incubated for 24 hrs by propidium iodide staining based flow cytometry (reference value: 74.51%); format: functional
HEp-2 [39] = experiment: Induction of cell cycle arrest in human Hep2 cells assessed accumulation at G2/M phase at 10 ug/ml incubated for 24 hrs by propidium iodide staining based flow cytometry (reference value: 7.82%); format: functional
HEp-2 [40] = experiment: Increase in cyclin B gene expression in human Hep2 cells at 10 ug/ml incubated for 24 hrs by real-time PCR method; format: functional, cell-based; procedure, shortened: as §2
HEp-2 [41] = experiment: Increase in PRKAA1 gene expression in human Hep2 cells at 50 ug/ml incubated for 24 hrs by real-time PCR method; format: functional, cell-based; procedure, shortened: as §2
HEp-2 [42] = experiment: Increase in PRKAA2 gene expression in human Hep2 cells at 50 ug/ml incubated for 24 hrs by real-time PCR method; format: functional, cell-based; procedure, shortened: as §2
HEp-2 [43] = experiment: Increase in cyclin B gene expression in human Hep2 cells at 50 ug/ml incubated for 24 hrs by real-time PCR method; format: functional, cell-based; procedure, shortened: as §2

For `Cn1cc(C(=O)/N=C2\SCC(C)(O)N2c2ccc(I)cc2)cn1` (stereo not given), the Activity (HCT-8 [1]) was 90.2%, the Activity (HCT-8 [2]) was 1.44% and the Activity (HEp-2 [3]) was “Active”. For the same molecule, the Activity (HEp-2 [4]) was “Active”, the viability at 25 µg/mL [5] was 100% and the viability at 50 µg/mL [6] was 90.2%. For the same molecule, the Activity (HEp-2 [7]) was “Active”, the viability at 25 µg/mL (THP-1 [8]) was 84.1% and the Activity (HCT-8 [9]) was 3.37%. The viability at 25 µg/mL [10] was 100%, the Activity (HEp-2 [11]) was “Active” and the Activity (HEp-2 [12]) was “Active”. For the same molecule, the Activity (HEp-2 [13]) was “Active”, the Activity (HEp-2 [14]) was “Active” and the Activity (HEp-2 [15]) was “Active”. For the same molecule, the viability at 12.5 µg/mL [16] was 100%, the Activity (HEp-2 [17]) was 27.01% and the Activity (HEp-2 [18]) was “Active”. The Activity (HEp-2 [19]) was “Active”, the Activity (HEp-2 [20]) was 74.73% and the Activity [21] was “Active”. The Activity [22] was “Active”, the viability at 50 µg/mL (THP-1 [23]) was 38.4% and the Activity (HEp-2 [24]) was 17.85%. The viability at 12.5 µg/mL [25] was 100%, the Activity [26] was “Active” and the Activity (HEp-2 [27]) was “Active”. The Activity (HEp-2 [28]) was 33.4%, the Activity (HEp-2 [29]) was “Dose-dependent effect” and the viability at 50 µg/mL [30] was 89%. The Activity (HEp-2 [31]) was “Active”, the Activity (HEp-2 [32]) was “Active” and the Activity (HEp-2 [33]) was “Active”. For the same molecule, the Activity [34] was “Active”, the Activity (HEp-2 [35]) was “Active” and the viability at 12.5 µg/mL (THP-1 [36]) was 97%. The Activity (HCT-8 [37]) was 4.96%, the Activity (HEp-2 [38]) was 43.62% and the Activity (HEp-2 [39]) was 14.92%.

In the case of `Cn1cc(C(=O)NC(=S)Nc2cccc(Br)c2)cn1`, the Activity (HCT-8 [1]) was 78.2%, the Activity (HCT-8 [2]) was 7.58% and the Activity (HEp-2 [3]) was “Active”. The Activity (HEp-2 [4]) was “Active”, the viability at 25 µg/mL [5] was 82% and the viability at 50 µg/mL [6] was 78.2%. For the same molecule, the Activity (HEp-2 [7]) was “Active”, the viability at 25 µg/mL (THP-1 [8]) was 55.8% and the Activity (HCT-8 [9]) was 7.11%. The viability at 25 µg/mL [10] was 89.8%, the Activity (HEp-2 [11]) was “Active” and the Activity (HEp-2 [12]) was “Active”. The Activity (HEp-2 [13]) was “Active”, the Activity (HEp-2 [40]) was “Active” and the Activity (HEp-2 [14]) was “Active”. For the same molecule, the Activity (HEp-2 [15]) was “Active”, the viability at 12.5 µg/mL [16] was 94% and the Activity (HEp-2 [17]) was 34.7%. For the same molecule, the Activity (HEp-2 [18]) was “Active”, the Activity (HEp-2 [19]) was “Active” and the Activity (HEp-2 [20]) was 66.12%. The Activity [21] was “Active”, the viability at 50 µg/mL (THP-1 [23]) was 32% and the Activity (HEp-2 [24]) was 20.85%. The Activity (HEp-2 [41]) was “Active”, the viability at 12.5 µg/mL [25] was 100% and the Activity (HEp-2 [42]) was “Active”. For the same molecule, the Activity (HEp-2 [27]) was “Active”, the Activity (HEp-2 [43]) was “Active” and the Activity (HEp-2 [28]) was 52.33%. For the same molecule, the Activity (HEp-2 [29]) was “Dose-dependent effect”, the viability at 50 µg/mL [30] was 70% and the Activity (HEp-2 [31]) was “Active”. For the same molecule, the Activity (HEp-2 [32]) was “Active”, the Activity (HEp-2 [33]) was “Active” and the Activity [34] was “Active”. For the same molecule, the Activity (HEp-2 [35]) was “Active”, the viability at 12.5 µg/mL (THP-1 [36]) was 77% and the Activity (HCT-8 [37]) was 7.07%. For the same molecule, the Activity (HEp-2 [38]) was 15.4% and the Activity (HEp-2 [39]) was 18.43%.
